Results as given in ChEMBL document CHEMBL4118202, “Chiral analogues of (+)-cyclazosin as potent α1B-adrenoceptor selective antagonist” (Bioorg Med Chem, 2018).

Columns and labels:
[1] = target: T1, Alpha-1A adrenergic receptor (Rattus norvegicus) (UniProt P43140); test: Antagonist activity at alpha1A adrenergic receptor in Wistar rat prostatic rat vas deferens assessed as inhibition of noradrenaline-induced contraction preincubated for 30 mins followed by noradrenaline addition measured after 45 mins in presence of cocaine hydrochloride; format: functional
T1 sequence (whole entry): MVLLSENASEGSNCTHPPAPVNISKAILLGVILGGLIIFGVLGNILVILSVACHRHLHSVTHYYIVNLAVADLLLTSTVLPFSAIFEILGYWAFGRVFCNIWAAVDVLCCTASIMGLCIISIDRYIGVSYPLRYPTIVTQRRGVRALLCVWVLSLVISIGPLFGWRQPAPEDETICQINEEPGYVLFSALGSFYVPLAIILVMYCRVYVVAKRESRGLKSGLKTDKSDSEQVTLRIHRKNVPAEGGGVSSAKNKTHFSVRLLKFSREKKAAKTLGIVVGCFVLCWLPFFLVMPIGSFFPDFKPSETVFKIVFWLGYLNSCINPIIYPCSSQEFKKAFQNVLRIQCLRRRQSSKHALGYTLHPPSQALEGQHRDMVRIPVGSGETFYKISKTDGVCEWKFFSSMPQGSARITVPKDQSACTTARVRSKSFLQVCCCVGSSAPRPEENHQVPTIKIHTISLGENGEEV
In short: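 Prostatic rat vas deferens, 2 cm portions, held at 0.35 g in Tyrode (pH 7.4, 37 °C, 95% O2/5% CO2). Cocaine 10 μM added 20 min before the agonist. Tissue equilibrated 45 min and primed twice with 10 μM noradrenaline. Isotonic cumulative noradrenaline curves were run before and after 30 min antagonist. pA2 came from Schild plots (≥3 concentrations); otherwise pKB (van Rossum). n ≥ 4.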

Rattus norvegicus [2] = species on record: Rattus norvegicus; test: Selectivity ratio of compound effect for antagonism of alpha1D adrenergic receptor in Wistar rat thoracic aorta to compound effect for antagonism of alpha1A adrenergic receptor in Wistar rat prostatic rat vas deferens
In short: (§1)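 Ratio taken as the antilog of the difference between rat tissue pA2 or pKB values for the two subtypes (vas deferens α1A, spleen α1B, aorta α1D organ-bath antagonism).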

[3] = target: T2, Alpha-1A adrenergic receptor (Homo sapiens, UniProt P35348); test: Displacement of [3H]prazosin from human alpha1A adrenergic receptor expressed in CHO cell membranes after 30 mins by rapid filtration method
T2 sequence (P35348 whole entry): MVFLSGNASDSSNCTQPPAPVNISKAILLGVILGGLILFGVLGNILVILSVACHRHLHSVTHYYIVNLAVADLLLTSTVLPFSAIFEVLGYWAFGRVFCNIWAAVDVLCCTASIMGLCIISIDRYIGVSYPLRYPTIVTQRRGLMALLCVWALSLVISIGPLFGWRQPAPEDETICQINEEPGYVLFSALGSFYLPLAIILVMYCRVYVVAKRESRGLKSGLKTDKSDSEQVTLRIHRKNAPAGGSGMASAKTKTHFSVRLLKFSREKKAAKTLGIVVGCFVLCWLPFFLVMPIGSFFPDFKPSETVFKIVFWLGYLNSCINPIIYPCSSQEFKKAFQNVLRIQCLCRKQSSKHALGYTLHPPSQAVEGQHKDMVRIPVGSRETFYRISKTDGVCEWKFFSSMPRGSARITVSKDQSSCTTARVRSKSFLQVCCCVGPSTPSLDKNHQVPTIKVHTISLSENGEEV
In short: (§2)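 Membranes (30 μg protein) from CHO cells stably transfected with the human α1a, α1b or α1d receptor. Incubated 30 min at 25 °C in 50 mM Tris-HCl pH 7.4 with 0.1–0.4 nM [3H]prazosin and competitor 1 pM–10 μM. Nonspecific binding defined by 10 μM phentolamine. Stopped by rapid filtration through PEI-treated filters. IC50 converted to Ki by Cheng-Prusoff; pKi from 2–3 experiments in triplicate.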

Rattus norvegicus [4] = species on record: Rattus norvegicus; test: Selectivity ratio of compound effect for antagonism of alpha1B adrenergic receptor in Wistar rat spleen to compound effect for antagonism of alpha1A adrenergic receptor in Wistar rat prostatic rat vas deferens; in short: as §1
[5] = target: T3, Alpha-1D adrenergic receptor (Homo sapiens, UniProt P25100); test: Displacement of [3H]prazosin from human alpha1D adrenergic receptor expressed in CHO cell membranes after 30 mins by rapid filtration method; in short: as §2
T3 sequence (P25100 whole entry): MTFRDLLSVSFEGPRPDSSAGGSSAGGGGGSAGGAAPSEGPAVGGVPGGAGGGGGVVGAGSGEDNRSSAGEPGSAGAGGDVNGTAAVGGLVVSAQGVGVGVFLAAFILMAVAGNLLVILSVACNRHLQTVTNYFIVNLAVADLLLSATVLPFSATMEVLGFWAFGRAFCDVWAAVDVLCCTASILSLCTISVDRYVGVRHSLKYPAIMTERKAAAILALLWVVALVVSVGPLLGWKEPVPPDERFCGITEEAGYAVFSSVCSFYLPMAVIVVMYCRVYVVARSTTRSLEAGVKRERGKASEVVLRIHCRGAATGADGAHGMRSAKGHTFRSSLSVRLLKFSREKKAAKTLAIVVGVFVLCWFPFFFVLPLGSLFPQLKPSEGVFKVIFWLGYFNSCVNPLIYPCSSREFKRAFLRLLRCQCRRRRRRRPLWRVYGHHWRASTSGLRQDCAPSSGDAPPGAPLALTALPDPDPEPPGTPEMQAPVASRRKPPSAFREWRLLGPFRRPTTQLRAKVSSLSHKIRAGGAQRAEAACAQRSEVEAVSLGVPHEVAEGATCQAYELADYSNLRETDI

[6] = target: T4, Alpha-1B adrenergic receptor (Homo sapiens, UniProt P35368); test: Displacement of [3H]prazosin from human alpha1B adrenergic receptor expressed in CHO cell membranes after 30 mins by rapid filtration method; in short: as §2
T4 sequence (P35368 whole entry): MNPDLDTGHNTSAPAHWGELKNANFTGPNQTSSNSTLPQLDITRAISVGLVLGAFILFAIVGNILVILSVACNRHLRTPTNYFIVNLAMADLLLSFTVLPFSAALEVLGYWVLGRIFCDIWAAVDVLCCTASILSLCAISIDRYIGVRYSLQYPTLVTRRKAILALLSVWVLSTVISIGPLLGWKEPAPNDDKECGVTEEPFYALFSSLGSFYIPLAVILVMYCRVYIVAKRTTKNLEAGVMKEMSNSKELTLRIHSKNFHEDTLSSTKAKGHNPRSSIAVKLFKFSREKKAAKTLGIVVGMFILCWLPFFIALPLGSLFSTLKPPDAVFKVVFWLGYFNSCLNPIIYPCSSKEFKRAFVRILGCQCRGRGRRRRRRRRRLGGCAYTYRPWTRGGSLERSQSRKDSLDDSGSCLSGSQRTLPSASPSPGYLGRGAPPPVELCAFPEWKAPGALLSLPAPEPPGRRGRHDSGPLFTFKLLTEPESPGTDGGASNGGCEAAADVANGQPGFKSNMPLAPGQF

Rattus norvegicus [7] = species on record: Rattus norvegicus; test: Selectivity ratio of compound effect for antagonism of alpha1B adrenergic receptor in Wistar rat spleen to compound effect for antagonism of alpha1D adrenergic receptor in Wistar rat thoracic aorta; in short: as §1

Structure (SMILES)	pKb [1]	Selectivity ratio (Rattus norvegicus [2])	Ki [3] [nM]	Selectivity ratio (Rattus norvegicus [4])	Ki [5] [nM]	Ki [6] [nM]	Selectivity ratio (Rattus norvegicus [7])
COc1cc2nc(N3CCN(C(=O)C(C)(C)C)[C@H]4CCCC[C@H]43)nc(N)c2cc1OC	7.17	0.5	6.61	12	6.17	0.776	26
CCCN(CCC)c1nc(N2CCN(C(=O)c3ccco3)[C@H]3CCCC[C@H]32)nc2cc(OC)c(OC)cc12	5.89	2	22.4	93	5.13	0.302	44
COc1cc2nc(N3CCN(C(=O)Cc4ccc5ccccc5c4)[C@H]4CCCC[C@H]43)nc(N)c2cc1OC	6.56	2	17	30	2.24	1.17	15
COc1cc2nc(N3CCN(C(C)=O)[C@@H]4CCCC[C@@H]43)nc(N)c2cc1OC	–	20	9.12	72	0.151	0.741	4
COc1cc2nc(N3CCN(C(C)=O)[C@H]4CCCC[C@H]43)nc(N)c2cc1OC	–	2	224	1000	105	9.12	562
COc1cc2nc(N3CCN(C(=O)C4COc5ccccc5O4)[C@H]4CCCC[C@H]43)nc(N)c2cc1OC (single isomer, unassigned; (-)) [CYCLODOXAZOSIN]	–	3	–	81	–	–	32

Further lines, results first:

pKb [1]	Selectivity ratio (Rattus norvegicus [2])	Ki [3] [nM]	Selectivity ratio (Rattus norvegicus [4])	Ki [5] [nM]	Ki [6] [nM]	Selectivity ratio (Rattus norvegicus [7])	Structure (SMILES)
7.02	1	1.86	1	0.0631	0.129	1	CCCN(CCC)c1nc(N2CCN(C(=O)c3ccco3)[C@@H]3CCCC[C@@H]32)nc2cc(OC)c(OC)cc12
–	3	5.5	457	3.98	0.38	141	COc1cc2nc(N3CCN(C(=O)OCc4ccccc4)[C@H]4CCCC[C@H]43)nc(N)c2cc1OC
–	3	0.871	0.8	0.389	0.151	0.3	COc1cc2nc(N3CCN(C(=O)COc4c(OC)cccc4C(C)C)[C@H]4CCCC[C@H]43)nc(N)c2cc1OC
7.06	0.6	5.75	9	3.72	0.912	15	CCCCCC(=O)N1CCN(c2nc(N)c3cc(OC)c(OC)cc3n2)[C@@H]2CCCC[C@@H]21
–	31	0.501	9	0.0398	0.191	0.3	COc1cc2nc(N3CCN(C(=O)OCc4ccccc4)[C@@H]4CCCC[C@@H]43)nc(N)c2cc1OC
